WT yeast gro inh = growth inhibition of WT yeast, mitochondrial fusion screen | mitochondrial fusion phenotypic screen, WT strain | inhibition, % at 10 µM | 2.1% of 190,000 active | AID 1362; in the data active = inhibition above about 58%; tested in S. cerevisiae
Rad51 HR inh = blocks human Rad51 in homologous recombination; Q06609; hRad51 DNA strand exchange, fluorescence dequenching; inhibition, % at 10 µM; 0.085% of 200,000 active; AID 1385;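 active = inhibition above 40% at the single screening dose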;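 note: 0% = DMSO control wells and 100% = blanks with heterologous ssDNA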
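Test system – preformed human Rad51 ssDNA filaments · Reagent – Donor/quencher-labelled 47-bp dsDNA substrate · Incubation – 37 °C 15-min filament assembly, 30-min compound preincubation, 15-min exchange · Signal – FRET fluorescence dequenching, excitation 485 nm, emission 520 nm · Read-out – percent inhibition from fluorescence, normalised to plate control and blank means · Benchmarks – plate control and blank wells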
Autophagy HCS = modulators of autophagy; MEF GFP-LC3 puncta imaging; test concentration mostly 10 µM; calls only at 10 µM (by protocol); 0.98% of 190,000 active;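 active = percentage of spot-positive cells more than 3 SD above its plate mean, without a fluorescence outlier flag or 80% toxicity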;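 note: spot-positive cell cutoff set from DMSO-treated cells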
Insulin prom up = MIN6 insulin promoter up-regulation; MIN6 insulin promoter-GFP reporter, high-content imaging; stronger effect = higher value; z-score at 5 µM; 0.3% of 190,000 active;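 active = z-score above 3 at 5 µM with at least 500 cells counted in the well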
Cl transport mod = modulates chloride dependent transport by human KCC2. 2.2% of 190,000 active. KCC2 cells, thallium flux FluoZin-2 fluorescence. AID 1456. B-score of Tl+ flux slope (higher = more flux/activation; lower = inhibition) at 10 µM;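 active = thallium flux slope and its plate-corrected score both differing from the plate sample mean at a set confidence after two filtering rounds, in either direction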;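 note: slope of fluorescence scaled to starting intensity during 10 to 20 s after thallium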
Target sequence (Q9H2X9 whole entry, looked up): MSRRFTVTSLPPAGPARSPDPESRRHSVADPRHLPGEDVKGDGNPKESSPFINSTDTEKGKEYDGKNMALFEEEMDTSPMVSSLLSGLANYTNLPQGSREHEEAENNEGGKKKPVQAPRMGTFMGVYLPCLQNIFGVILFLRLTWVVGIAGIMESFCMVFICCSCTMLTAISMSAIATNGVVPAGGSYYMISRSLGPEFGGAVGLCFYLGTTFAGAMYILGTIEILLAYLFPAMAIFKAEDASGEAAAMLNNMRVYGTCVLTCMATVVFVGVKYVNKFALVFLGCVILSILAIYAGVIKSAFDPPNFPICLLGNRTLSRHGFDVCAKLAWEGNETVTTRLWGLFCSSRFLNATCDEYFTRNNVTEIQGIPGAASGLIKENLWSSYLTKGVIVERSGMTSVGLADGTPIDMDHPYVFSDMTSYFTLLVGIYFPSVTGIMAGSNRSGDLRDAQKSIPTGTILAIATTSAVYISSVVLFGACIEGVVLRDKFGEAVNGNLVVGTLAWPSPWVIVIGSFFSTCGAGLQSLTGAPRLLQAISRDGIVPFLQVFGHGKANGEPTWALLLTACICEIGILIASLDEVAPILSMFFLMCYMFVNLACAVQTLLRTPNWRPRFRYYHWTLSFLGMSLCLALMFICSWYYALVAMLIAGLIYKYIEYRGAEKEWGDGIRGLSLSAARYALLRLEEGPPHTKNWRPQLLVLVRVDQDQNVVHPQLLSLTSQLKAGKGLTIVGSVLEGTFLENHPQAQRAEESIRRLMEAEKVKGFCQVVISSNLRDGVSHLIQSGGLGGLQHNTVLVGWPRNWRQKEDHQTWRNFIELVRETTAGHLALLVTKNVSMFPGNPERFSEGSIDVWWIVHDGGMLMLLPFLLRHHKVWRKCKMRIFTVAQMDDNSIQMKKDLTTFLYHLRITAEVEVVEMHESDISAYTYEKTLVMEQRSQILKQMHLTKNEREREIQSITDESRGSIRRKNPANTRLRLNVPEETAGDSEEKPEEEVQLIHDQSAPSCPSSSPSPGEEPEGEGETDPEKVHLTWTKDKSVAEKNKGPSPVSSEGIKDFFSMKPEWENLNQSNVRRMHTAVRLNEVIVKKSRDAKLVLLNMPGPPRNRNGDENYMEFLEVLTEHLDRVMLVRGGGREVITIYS
SKKanGAS inh = inhibitors of SKKanGAS S. pyogenes growth in kanamycin (SK-promoter or general growth effect). BacTiter-Glo, 6 h. inhibition, % at 7.5 µM. 1.3% of 300,000 active. AID 1662;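 active = mean replicate score, as percent of positive control median, at least 50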;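 note: strain carries kanamycin resistance gene driven by streptokinase promoter and grows in 40 µg/ml kanamycin; loss of luminescence reflects streptokinase promoter inhibition or plain growth inhibition; 0% = median of DMSO wells and 100% = positive control at its reference dose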
An asterisk follows results filed as active. In the library only some 4.2% were active in any assay of this set; here they are far more common.

Results for Oc1ccc(Br)cc1/C=N/NC(=S)NCCc1ccccc1 ?
SKKanGAS inh: 89.7*

How did O=C(Nc1ccccc1)Nc1cc(OCC(F)(F)F)cc(OCC(F)(F)F)c1 do in these assays?
WT yeast gro inh: 86.0*; Rad51 HR inh: -0.8; Autophagy HCS: inactive; Insulin prom up: -2.25; Cl transport mod: 0.784; SKKanGAS inh: 51.7*

How did CCOC(=O)N1CCN(C(=O)CSCc2ccccc2Cl)CC1 do in these assays?
WT yeast gro inh: 15.5; Rad51 HR inh: 27.7; Autophagy HCS: inactive; Insulin prom up: inconclusive; Cl transport mod: 0.503; SKKanGAS inh: 4.5

Results for O=C(Nc1ccnn1C1CCN(Cc2ccccc2OC(F)F)CC1)c1cccnc1 ?
SKKanGAS inh: 1.9

Results for CCOc1ccc(CN2CCN(CC(O)Cn3c4ccccc4c4ccccc43)CC2)cc1 (centres undefined) ?
WT yeast gro inh: 85.4; Autophagy HCS: active; Insulin prom up: -1; Cl transport mod: 0.502; SKKanGAS inh: 6.8

How did C/C(=N\Nc1ccc([N+](=O)[O-])cc1)c1ccc(N)cc1 do in these assays?
WT yeast gro inh: 42.4; Rad51 HR inh: -37.3; Autophagy HCS: inactive; Insulin prom up: 1.74; Cl transport mod: 0.0403; SKKanGAS inh: 0.7

Results for CC(C)NC(=S)N/N=C/c1cc(Br)ccc1O ?
WT yeast gro inh: 38.4; Rad51 HR inh: 1.5; Autophagy HCS: inactive; Insulin prom up: -0.43; Cl transport mod: 5.9*; SKKanGAS inh: 61.5*

What do the screens show for `CCC(=O)NCCc1nc2cc(NC(=O)c3ccco3)ccc2n1C`?
SKKanGAS inh: -4.4

Results for CC(=O)[C@@]1(O)[C@H](C)CC2C3CC=C4CC(OP(=O)(O)O)CC[C@]4(C)C3CC[C@@]21C (some centres undefined) ?
SKKanGAS inh: 0.2

How did CC(C)(C)NC(=O)C12CC3CC(CC(Cl)(C3)C1)C2 do in these assays?
WT yeast gro inh: 1.2; Rad51 HR inh: 2.5; Autophagy HCS: inactive; Insulin prom up: -0.63; Cl transport mod: -0.03; SKKanGAS inh: 3.0

How did O=C(CN1C(=O)/C(=C/c2ccccc2)SC1=S)NNC(=O)c1ccccc1O do in these assays?
WT yeast gro inh: -2.5; Autophagy HCS: inactive; Insulin prom up: 0.63; Cl transport mod: -0.735; SKKanGAS inh: 32.9

What do the screens show for `COc1cc(C(=O)N/N=C/c2ccc3c(c2)c2ccccc2n3C)ccc1O`?
SKKanGAS inh: 50.8*

What do the screens show for `CN(C)/C=C1\SC(=S)N(c2ccc(Br)cc2)C1=O`?
Rad51 HR inh: -4.6; Insulin prom up: -0.31; Cl transport mod: 2.36; SKKanGAS inh: 54.2*

How did Cc1c(-c2ccccc2)oc2c(C(=O)N3CCN(c4ccccc4F)CC3)cccc2c1=O do in these assays?
WT yeast gro inh: 15.9; Autophagy HCS: inactive; Cl transport mod: 0.169; SKKanGAS inh: -4.9

Results for O=C(C1=C[C@H](c2csc3ccccc23)C[C@H](OCc2ccc(CO)cc2)O1)N1CCN(Cc2ccc3c(c2)OCO3)CC1 ?
WT yeast gro inh: 97.7*; Rad51 HR inh: -0.8; Autophagy HCS: inactive; Insulin prom up: -0.67; Cl transport mod: -0.312; SKKanGAS inh: 26.2

How did S=C(c1ccc(-c2cccc(Cl)c2)o1)N1CCCCC1 do in these assays?
WT yeast gro inh: 58.1*; Rad51 HR inh: 7.7; Autophagy HCS: inactive; Insulin prom up: -0.08; Cl transport mod: -1.33; SKKanGAS inh: -8.3

What do the screens show for `CCc1[nH]nc(C(=O)N2CCCC(N3CCN(c4ccccc4C)CC3)C2)c1C` (centres undefined)?
SKKanGAS inh: -21.6

How did O=C(CSc1nc2ccccc2n1CCc1ccccc1)c1ccc(O)c(O)c1 do in these assays?
WT yeast gro inh: 18.6; Autophagy HCS: inactive; Insulin prom up: 1.33; Cl transport mod: 7.84*

How did COc1ccc(C2C=C(c3cccs3)Nc3nc(CCCO)nn32)cc1 (centres undefined) do in these assays?
WT yeast gro inh: -4.5; Rad51 HR inh: -160.2; Autophagy HCS: inactive; Insulin prom up: 5.85*; Cl transport mod: inactive

Results for Cc1cccc(-n2cc(CN3CCN(Cc4nccn4C)CC3)c(-c3cccc(F)c3)n2)c1 ?
WT yeast gro inh: 86.1*; Autophagy HCS: inactive; Insulin prom up: -0.21; SKKanGAS inh: -5.2

How did CN(Cc1ncc[nH]1)Cc1cn(-c2ccccc2)nc1-c1ccc2c(c1)OCO2 do in these assays?
Rad51 HR inh: -4.9; Insulin prom up: -1.2; Cl transport mod: 0.685; SKKanGAS inh: -0.8

Results for O=C1NC(=S)S/C1=C/c1ccc(N2CCOCC2)o1 ?
WT yeast gro inh: 23.2; Rad51 HR inh: -194.1; Autophagy HCS: inactive; Insulin prom up: 1.42; Cl transport mod: -7.72*; SKKanGAS inh: 25.6

How did Cc1ccnc(NS(=O)(=O)c2ccc(NC(=O)c3cc(-c4ccccc4)nc4ccccc34)cc2)n1 do in these assays?
WT yeast gro inh: 1.2; Rad51 HR inh: 12.8; Autophagy HCS: inactive; Insulin prom up: -0.23; Cl transport mod: -0.718; SKKanGAS inh: 24.0

Results for CC(C)c1ccc(C2CC(c3ccc(Br)cc3)=NN2C(N)=S)cc1 (centres undefined) ?
WT yeast gro inh: 65.3*; Rad51 HR inh: -18.7; Autophagy HCS: inactive; Insulin prom up: 0.1; Cl transport mod: 0.137; SKKanGAS inh: 16.3

How did COc1cc(/C=C2/SC(=NCc3ccccc3)N(Cc3ccccc3)C2=O)ccc1O do in these assays?
WT yeast gro inh: -2.0; Rad51 HR inh: -58.3; Autophagy HCS: inactive; Insulin prom up: -0.23; Cl transport mod: -0.267; SKKanGAS inh: 85.2*

How did CCc1ccc(Nc2nc3ccccc3c(=O)s2)cc1 do in these assays?
WT yeast gro inh: -5.7; Rad51 HR inh: -4.2; Autophagy HCS: inactive; Insulin prom up: -0.08; Cl transport mod: 7.54*; SKKanGAS inh: 26.9

What do the screens show for `COc1ccc(S(=O)(=O)N2CCC(C(=O)NCCc3ccccc3)CC2)cc1`?
SKKanGAS inh: -10.6

Results for CCOC(=O)c1c(NC(=S)N2CCN(C)CC2)sc(C)c1-c1ccccc1 ?
SKKanGAS inh: 50.1*

What do the screens show for `CCN1CC=C2C(C1)C(c1ccc(Cl)s1)C(C#N)=C(N)C2(C#N)C#N` (centres undefined)?
WT yeast gro inh: 42.4; Autophagy HCS: active; Cl transport mod: inactive; SKKanGAS inh: 9.8

Results for CC(/C=N/Nc1nc2ccccc2[nH]1)=C\c1ccccc1 ?
WT yeast gro inh: 89.6*; Rad51 HR inh: -0.2; Autophagy HCS: inactive; Insulin prom up: -0.57; Cl transport mod: 0.0834; SKKanGAS inh: -17.8

What do the screens show for `COc1ccc(S(=O)(=O)N2CCOC2CNC(=O)C(=O)NCc2ccccc2Cl)cc1` (centres undefined)?
SKKanGAS inh: 52.0*

How did Cc1cn2c(N)c(C=C3C=C(Cl)C(=O)C(Cl)=C3)c(=O)nc2s1 do in these assays?
WT yeast gro inh: -0.1; Rad51 HR inh: inactive; Autophagy HCS: inactive; Insulin prom up: 0.54; Cl transport mod: inactive; SKKanGAS inh: 46.7

Results for C=CCNC(=O)COC(=O)COc1ccc(Cl)cc1 ?
WT yeast gro inh: 7.7; Rad51 HR inh: -25.3; Autophagy HCS: inactive; Insulin prom up: 0.29; Cl transport mod: -0.11; SKKanGAS inh: -1.5
